Measured values: ChEMBL document CHEMBL1122264, “Synthesis and biological properties of thiophene ring analogues of mianserin” (J Med Chem, 1983)
Active and inactive are the calls of the source.

What was measured:
[1] = (§1) In vitro antihistamine activity, by activation of guinea pig cerebral cortex adenylate cyclase by histamine mediated by both H1 and H2 receptors; assay type: functional, tissue-based, Cavia porcellus
Outline: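 Adenylate cyclase preparation from guinea pig cerebral cortex, activated by histamine (acting via H1 + H2 receptors). Percent inhibition is measured in triplicate over a wide concentration range, and IC50 is calculated from those data. Psychoyos procedure.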

[2] = target: T1, Cerebral cortex alpha adrenergic receptor (Bos taurus, UniProt Q28838+P18130); assay: In vitro binding affinity towards alpha-adrenoceptor of calf cortex membrane Site B using [3H]-clonidine
T1 sequence (Q28838 whole entry): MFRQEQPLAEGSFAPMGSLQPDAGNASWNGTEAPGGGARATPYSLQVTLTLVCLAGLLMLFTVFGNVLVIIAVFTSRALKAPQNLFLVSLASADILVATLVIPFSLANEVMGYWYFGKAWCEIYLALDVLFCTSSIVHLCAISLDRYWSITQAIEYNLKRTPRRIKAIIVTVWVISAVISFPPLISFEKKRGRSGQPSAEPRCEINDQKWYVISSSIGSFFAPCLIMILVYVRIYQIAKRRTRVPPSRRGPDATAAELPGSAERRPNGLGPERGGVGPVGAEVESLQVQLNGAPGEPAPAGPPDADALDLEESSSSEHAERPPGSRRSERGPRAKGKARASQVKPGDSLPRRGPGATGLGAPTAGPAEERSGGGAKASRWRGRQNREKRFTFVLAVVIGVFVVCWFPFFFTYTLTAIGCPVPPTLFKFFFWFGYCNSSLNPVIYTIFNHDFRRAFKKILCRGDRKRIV
T1 sequence (P18130 whole entry): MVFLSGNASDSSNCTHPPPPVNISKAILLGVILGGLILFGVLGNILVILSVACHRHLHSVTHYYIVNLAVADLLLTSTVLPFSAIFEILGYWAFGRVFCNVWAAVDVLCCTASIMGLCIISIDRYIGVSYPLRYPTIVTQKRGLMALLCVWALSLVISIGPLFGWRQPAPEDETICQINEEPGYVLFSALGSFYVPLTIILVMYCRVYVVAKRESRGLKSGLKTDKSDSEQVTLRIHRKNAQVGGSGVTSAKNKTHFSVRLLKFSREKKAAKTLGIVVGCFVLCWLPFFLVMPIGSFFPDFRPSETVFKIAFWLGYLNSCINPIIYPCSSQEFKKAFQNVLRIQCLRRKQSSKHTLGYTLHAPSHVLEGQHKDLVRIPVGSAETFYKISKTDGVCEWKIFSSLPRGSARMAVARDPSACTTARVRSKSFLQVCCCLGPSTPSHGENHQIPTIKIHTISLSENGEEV

Mus musculus [3] = assay: Central presynaptic alpha-blockade using [3H]rauwolscine (injected iv 20 min later and the mice were sacrificed at 35 min) (in vivo);value ranges between (1.2-5.9); assay type: functional; details: read-out: ID50 (the source's name)
Outline: (§2)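 Mice get test drug or vehicle ip at zero time, then [3H]rauwolscine iv 20 min later, and are sacrificed at 35 min. Displacement is measured in mouse forebrain. […] ID50 and 95% confidence limits follow the Granat method.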

Mus musculus [4] = assay: In vivo Antagonism (ip) of 0.1 mg/kg clonidine-induced analgesia (po) determined in phenylquinone-induced writhing assay at 10 mg/kg dose; the ratio being 4/10; assay type: functional, organism-based
Outline: (§3)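 Male mice (18–22 g) receive the test substance ip, then clonidine 0.1 mg/kg po 30 min later. Phenylquinone is given ip 20 min after clonidine. Mice writhing 5–15 min after phenylquinone count as reactors. The result is the number of mice, out of n = 10 per experiment, in which clonidine analgesia is reversed.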

[5] = target: T1, Cerebral cortex alpha adrenergic receptor; assay: In vitro binding affinity towards alpha-adrenoceptor of calf cortex membrane Site A using [3H]clonidine
[6] = target: serotonin (5-HT) receptor (Bos taurus); assay: In vitro binding affinity of serotonin receptor by interacting with high affinity, [3H]serotonin from calf caudate nucleus
Histamine H2 receptor = Histamine H2 receptor (Cavia porcellus, UniProt P47747); assay: In vitro antihistamine activity by activation of 4-methylhistamine mediated by Histamine H2 receptor; assay type: functional
[7] = target: Adrenergic receptor alpha; assay: In vitro binding affinity towards alpha-adreno ceptor of rat forebrain using [3H]prazosin
Outline: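 Rat forebrain membranes, [3H]prazosin binding by the Greengrass and Bremner procedure, with ascorbic acid omitted from the incubation medium. Drugs are tested in triplicate over a wide concentration range in a single experiment.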

Rattus norvegicus [8] = assay: In vivo determination of MHPG-SO4 level in rat whole brain at a dose 30 mg/kg ip administration (5 rats); assay type: functional; details: route intraperitoneal
Outline: (§4)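 Rats were given the test agent or vehicle ip as a suspension in corn starch. They were killed 2 h later, and MHPG-SO₄ was measured in whole brain in μg/g ± SE and as % of vehicle control. Five rats were used per experiment.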

[9] = as §1
Mus musculus [10] = species: Mus musculus; assay: Antidepressant potential (duration) by using the behavioral despair model; assay type: functional
Rattus norvegicus [11] = assay: In vivo determination of MHPG-SO4 level in rat whole brain at a dose 30 mg/kg ip administration; assay type: functional; details: route intraperitoneal; outline: as §4
Mus musculus [12] = assay: In vivo central presynaptic alpha-blockade using [3H]rauwolscine (injected iv 20 min later and the mice were sacrificed at 35 min); details: read-out: ID50
Rattus norvegicus [13] = assay: In vivo determination of MHPG-SO4 level in rat whole brain at a dose 0 mg/kg ip administration; assay type: functional; details: route intraperitoneal; outline: as §4
Rattus norvegicus [14] = assay: In vivo determination of MHPG-SO4 level in rat whole brain at a dose 10 mg/kg ip administration (5 rats); assay type: functional; details: route intraperitoneal
Outline: (§5)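 Rats, five per experiment, receive test agent ip as a corn starch suspension and are sacrificed 2 h later. Whole-brain MHPG-SO4 (μg/g) is measured by the Meek and Neff procedure and expressed as a percentage of control, ± SE.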

Mus musculus [15] = assay: In vivo Antagonism (ip) of 0.1 mg/kg clonidine-induced analgesia (po) determined in phenylquinone-induced writhing assay at a dose of 30 mg/kg dose; the ratio is 4/10; assay type: functional, organism-based; outline: as §3
Rattus norvegicus [16] = assay: In vivo determination of MHPG-SO4 level in rat whole brain at a dose 0 mg/kg intraperitoneal administration; assay type: functional; outline: as §5
Mus musculus [17] = assay: In vivo central presynaptic alpha-blockade using [3H]rauwolscine in mice (injected iv 20 min later and the mice were sacrificed at 35 min); assay type: functional; details: read-out: ID50 (the source's name); outline: as §2
Rattus norvegicus [18] = assay: In vivo determination of MHPG-SO4 level in rat whole brain at a dose 3 0 mg/kg ip administration; assay type: functional; details: route intraperitoneal; outline: as §5
[19] = target: serotonin (5-HT) receptor (Bos taurus)
Rattus norvegicus [20] = assay: In vivo determination of MHPG-SO4 level in rat whole brain at a dose 20 mg/kg ip administration (5 rats); assay type: functional; details: route intraperitoneal; outline: as §5
Rattus norvegicus [21] = assay: In vivo determination of MHPG-SO4 level in rat whole brain at a dose 10 mg/kg intraperitoneal administration; assay type: functional; outline: as §5
Rattus norvegicus [22] = assay: In vivo determination of MHPG-SO4 level in rat whole brain at a dose 20 mg/kg intraperitoneal administration; assay type: functional; outline: as §5

Chain of Histamine H2 receptor (P47747 whole entry): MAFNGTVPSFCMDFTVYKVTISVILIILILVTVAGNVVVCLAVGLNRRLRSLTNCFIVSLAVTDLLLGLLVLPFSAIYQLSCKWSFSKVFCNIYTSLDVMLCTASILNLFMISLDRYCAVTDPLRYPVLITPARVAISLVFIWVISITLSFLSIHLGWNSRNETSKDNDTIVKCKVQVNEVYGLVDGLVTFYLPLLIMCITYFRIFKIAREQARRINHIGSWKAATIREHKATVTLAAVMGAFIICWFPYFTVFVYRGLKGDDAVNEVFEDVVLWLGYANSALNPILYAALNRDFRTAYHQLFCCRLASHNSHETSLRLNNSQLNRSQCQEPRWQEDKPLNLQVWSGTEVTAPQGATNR

SMILES: CN1CCN2c3ccccc3Cc3sccc3C2C1 (stereo unspecified)
- IC50 [1]: 90 nM
- IC50 [2]: 3 nM
- ED50 (Mus musculus [3]): 2.7 mg/kg
- Antagonism (Mus musculus [4]): Partially active
- IC50 [5]: 2 nM
- IC50 [6]: 100 nM
- IC50 (Histamine H2 receptor): 7200 nM
- IC50 [7]: 300 nM

SMILES: CN1CCN2c3ccccc3Cc3ccccc3C2C1.Cl (stereo unspecified) [MIANSERIN HYDROCHLORIDE]
- Control (Rattus norvegicus [8]): 180%
- IC50 [9]: 190 nM
- Duration (Mus musculus [10]): 186 s
- MHPG SO4 (Rattus norvegicus [11]): 0.19 µg/g
- ED50 (Mus musculus [12]): 3.7 mg/kg
- MHPG_SO4 (Rattus norvegicus [13]): 0.11 µg/g
- IC50 (Histamine H2 receptor): 3800 nM

SMILES: CN1CCN2c3ccccc3Cc3ccsc3C2C1 (stereo unspecified)
- IC50 [1]: 280 nM
- Control (Rattus norvegicus [14]): 136%
- IC50 [2]: 3 nM
- Control (Rattus norvegicus [8]): 245%
- Antagonism (Mus musculus [15]): Partially active
- MHPG_SO4 (Rattus norvegicus [16]): 0.11 µg/g
- ED50 (Mus musculus [17]): 3.3 mg/kg
- MHPG SO4 (Rattus norvegicus [18]): 0.27 µg/g
- Duration (Mus musculus [10]): 185 s
- IC50 [5]: 3 nM
- IC50 [19]: 500 nM
- IC50 (Histamine H2 receptor): 19000 nM
- Control (Rattus norvegicus [20]): 191%
- IC50 [7]: 1400 nM
- MHPG_SO4 (Rattus norvegicus [21]): 0.15 µg/g
- MHPG SO4 (Rattus norvegicus [22]): 0.21 µg/g
